# *1 amine or outer side, *2 acyl side, *3 side chain or, on linkers, in order; H or OH if unused. Where a SMILES comes first, the peptide text is derived from it. Bridges are numbered along the chain shown (N, C = ends). [ ]: non-standard residue; d: D form. The star is where a group is joined. Staurosporine = CO[C@@H]1[C@H](N(C)*)C[C@H]2O[C@]1(C)n1c3ccccc3c3c4c(c5c6ccccc6n2c5c31)C(=O)NC4; Suc = O=C(CCC(=O)[*:2])[*:1]; Dap = NC[C@H](N)C(=O)O; βAla = NCCC(=O)O
# Legend:
# [1] = target: Cyclin-dependent kinase 7 (Homo sapiens) (UniProt P50613); assay: Binding affinity to human CDK7 at 500 nM by cell-based competition binding assay relative to control in presence of DTT
# How it was run: (§1)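 Commercial (Ambit) competitive kinase-binding panel of 90 kinases measured the binding profile. Run under reducing conditions of 7.5 mM DTT. Binding is expressed relative to control.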
# [2] = target: T1, Bone morphogenetic protein receptor type-2 (Homo sapiens) (UniProt Q13873); assay: Binding affinity to human BMPR2 at 500 nM by cell-based competition binding assay relative to control in presence of DTT
# T1 sequence (whole entry): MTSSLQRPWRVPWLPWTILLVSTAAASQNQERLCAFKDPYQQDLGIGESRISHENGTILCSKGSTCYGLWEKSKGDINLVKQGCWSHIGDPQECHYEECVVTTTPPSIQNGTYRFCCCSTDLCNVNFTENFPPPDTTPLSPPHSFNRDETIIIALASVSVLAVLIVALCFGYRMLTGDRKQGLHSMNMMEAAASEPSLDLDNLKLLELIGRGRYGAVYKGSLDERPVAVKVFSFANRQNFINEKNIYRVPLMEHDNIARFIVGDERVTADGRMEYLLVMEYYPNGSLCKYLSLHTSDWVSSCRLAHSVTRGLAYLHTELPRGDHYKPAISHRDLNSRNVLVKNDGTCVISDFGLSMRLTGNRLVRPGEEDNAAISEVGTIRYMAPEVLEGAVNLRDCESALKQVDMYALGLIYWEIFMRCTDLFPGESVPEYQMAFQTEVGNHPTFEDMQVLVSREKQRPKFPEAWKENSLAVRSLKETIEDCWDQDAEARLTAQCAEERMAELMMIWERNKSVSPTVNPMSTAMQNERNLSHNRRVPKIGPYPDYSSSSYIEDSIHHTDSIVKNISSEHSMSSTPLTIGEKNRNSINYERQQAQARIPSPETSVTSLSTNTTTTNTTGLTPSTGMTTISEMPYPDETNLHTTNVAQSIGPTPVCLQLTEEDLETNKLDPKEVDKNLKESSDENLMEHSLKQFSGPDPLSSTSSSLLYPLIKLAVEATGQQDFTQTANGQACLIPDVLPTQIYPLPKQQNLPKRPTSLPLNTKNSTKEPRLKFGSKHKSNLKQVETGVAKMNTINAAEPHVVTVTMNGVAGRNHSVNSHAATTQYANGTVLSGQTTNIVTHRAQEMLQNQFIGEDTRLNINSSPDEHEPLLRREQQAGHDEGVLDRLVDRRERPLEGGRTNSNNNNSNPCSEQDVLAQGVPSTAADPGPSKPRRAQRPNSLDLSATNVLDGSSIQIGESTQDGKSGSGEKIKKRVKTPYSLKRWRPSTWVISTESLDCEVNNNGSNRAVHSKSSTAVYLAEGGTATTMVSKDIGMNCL
# How it was run: (§2)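 Kinase binding profiling ran on a commercial (Ambit) competitive binding screen against a panel of 90 kinases. The screen used reducing conditions with 7.5 mM DTT. To withstand the DTT, the bivalent ligand was tested as its amide isostere, with the disulfide replaced. A staurosporine derivative carrying a 3 β-alanine linker was run as the reference compound.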
# [3] = target: Mitogen-activated protein kinase kinase kinase 9 (Homo sapiens) (UniProt P80192); assay: Binding affinity to human MLK1 at 500 nM by cell-based competition binding assay relative to control in presence of DTT
# [4] = target: T2, Serine/threonine-protein kinase Chk1 (Homo sapiens) (UniProt O14757); assay: Binding affinity to human CHEK1 at 500 nM by cell-based competition binding assay relative to control in presence of DTT; how it was run: as §1
# T2 sequence (whole entry): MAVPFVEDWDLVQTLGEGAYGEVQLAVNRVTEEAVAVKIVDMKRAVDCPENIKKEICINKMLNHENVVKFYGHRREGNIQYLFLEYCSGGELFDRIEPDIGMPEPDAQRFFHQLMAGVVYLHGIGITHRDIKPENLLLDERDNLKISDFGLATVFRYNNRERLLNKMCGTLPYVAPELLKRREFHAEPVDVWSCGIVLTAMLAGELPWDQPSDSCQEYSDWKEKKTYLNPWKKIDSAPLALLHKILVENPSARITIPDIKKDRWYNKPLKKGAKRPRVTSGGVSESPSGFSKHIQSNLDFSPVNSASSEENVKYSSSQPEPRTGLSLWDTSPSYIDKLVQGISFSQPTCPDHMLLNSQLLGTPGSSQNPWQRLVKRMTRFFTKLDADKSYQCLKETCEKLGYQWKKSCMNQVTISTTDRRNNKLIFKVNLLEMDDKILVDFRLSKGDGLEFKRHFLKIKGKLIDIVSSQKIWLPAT
# [5] = system: Serine/threonine-protein kinase B-raf (Homo sapiens), P15056 [V600E]; assay: Binding affinity to human BRAF V600E mutant at 500 nM by cell-based competition binding assay relative to control in presence of DTT; how it was run: as §2
# [6] = target: Phosphatidylinositol 4,5-bisphosphate 3-kinase catalytic subunit gamma isoform (Homo sapiens) (UniProt P48736); assay: Ratio of staurosporine to compound binding affinity to PI3Kgamma in presence of DTT
# [7] = target: Fibroblast growth factor receptor 3 (Homo sapiens) (UniProt P22607); assay: Binding affinity to human FGFR3 at 200 nM by cell-based competition binding assay relative to control in presence of DTT; how it was run: as §1
# [8] = target: Cyclin-dependent kinase 2 (Homo sapiens) (UniProt P24941); assay: Binding affinity to human CDK2 at 200 nM by cell-based competition binding assay relative to control in presence of DTT; how it was run: as §2
# [9] = system: Serine/threonine-protein kinase B-raf (Homo sapiens), P15056 [V600E]; assay: Binding affinity to human BRAF V600E mutant at 200 nM by cell-based competition binding assay relative to control in presence of DTT; how it was run: as §2
# [10] = target: Cyclin-dependent kinase 7 (Homo sapiens) (UniProt P50613); assay: Binding affinity to human CDK7 at 200 nM by cell-based competition binding assay relative to control in presence of DTT; how it was run: as §2
# [11] = target: Aurora kinase B (Homo sapiens) (UniProt Q96GD4); assay: Binding affinity to human aurora kinase B at 50 nM by cell-based competition binding assay relative to control in presence of DTT
# [12] = target: RAF proto-oncogene serine/threonine-protein kinase (Homo sapiens) (UniProt P04049); assay: Binding affinity to human RAF1 at 50 nM by cell-based competition binding assay relative to control in presence of DTT
# [13] = target: Dual specificity mitogen-activated protein kinase kinase 2 (Homo sapiens) (UniProt P36507); assay: Binding affinity to human MEK2 at 50 nM by cell-based competition binding assay relative to control in presence of DTT
# Dual specificity mitogen-activated protein kinase kinase 2 (Homo sapiens), sequence (P36507 whole entry): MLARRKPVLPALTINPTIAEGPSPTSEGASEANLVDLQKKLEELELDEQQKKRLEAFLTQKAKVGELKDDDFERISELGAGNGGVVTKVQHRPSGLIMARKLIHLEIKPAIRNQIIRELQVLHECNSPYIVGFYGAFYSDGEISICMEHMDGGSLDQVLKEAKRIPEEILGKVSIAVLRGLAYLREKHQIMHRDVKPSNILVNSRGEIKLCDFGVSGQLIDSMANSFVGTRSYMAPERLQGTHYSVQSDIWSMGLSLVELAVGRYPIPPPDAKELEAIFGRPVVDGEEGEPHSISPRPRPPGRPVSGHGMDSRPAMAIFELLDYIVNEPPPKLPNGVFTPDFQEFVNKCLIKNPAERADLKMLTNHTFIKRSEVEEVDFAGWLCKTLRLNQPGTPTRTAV
# Cyclin-dependent kinase 7 (Homo sapiens), sequence (P50613 whole entry): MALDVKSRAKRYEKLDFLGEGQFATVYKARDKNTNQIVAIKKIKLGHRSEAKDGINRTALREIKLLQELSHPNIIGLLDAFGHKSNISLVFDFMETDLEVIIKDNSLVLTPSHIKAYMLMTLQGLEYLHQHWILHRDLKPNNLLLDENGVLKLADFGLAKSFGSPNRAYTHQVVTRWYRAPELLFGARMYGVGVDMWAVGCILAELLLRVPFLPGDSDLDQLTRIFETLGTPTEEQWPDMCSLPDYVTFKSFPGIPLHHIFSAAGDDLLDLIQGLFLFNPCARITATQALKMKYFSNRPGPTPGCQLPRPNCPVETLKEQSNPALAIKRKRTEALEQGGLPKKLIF
# Serine/threonine-protein kinase B-raf (Homo sapiens), P15056 [V600E], sequence (P15056 whole entry V600E, canonical isoform): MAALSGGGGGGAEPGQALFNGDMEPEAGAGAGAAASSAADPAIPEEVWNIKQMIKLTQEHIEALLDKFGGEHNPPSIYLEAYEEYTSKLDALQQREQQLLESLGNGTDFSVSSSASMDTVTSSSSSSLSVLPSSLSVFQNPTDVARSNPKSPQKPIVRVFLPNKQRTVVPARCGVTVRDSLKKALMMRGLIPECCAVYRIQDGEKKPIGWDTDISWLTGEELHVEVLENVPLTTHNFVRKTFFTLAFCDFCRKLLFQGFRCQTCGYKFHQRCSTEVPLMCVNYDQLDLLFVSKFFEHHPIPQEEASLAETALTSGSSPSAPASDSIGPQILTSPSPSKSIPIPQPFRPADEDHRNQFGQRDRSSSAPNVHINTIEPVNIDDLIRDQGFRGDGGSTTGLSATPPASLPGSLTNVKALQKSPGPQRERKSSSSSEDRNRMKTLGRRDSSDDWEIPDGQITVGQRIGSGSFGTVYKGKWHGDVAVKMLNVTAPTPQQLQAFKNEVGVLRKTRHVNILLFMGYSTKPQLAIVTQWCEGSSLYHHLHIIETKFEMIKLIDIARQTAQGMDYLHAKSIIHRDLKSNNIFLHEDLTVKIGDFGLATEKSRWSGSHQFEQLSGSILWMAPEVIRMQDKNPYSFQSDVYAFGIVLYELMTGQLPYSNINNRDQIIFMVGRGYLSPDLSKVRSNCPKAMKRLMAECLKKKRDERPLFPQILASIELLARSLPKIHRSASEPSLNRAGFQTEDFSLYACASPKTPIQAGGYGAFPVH
# Fibroblast growth factor receptor 3 (Homo sapiens), sequence (P22607 23-806 limits assumed): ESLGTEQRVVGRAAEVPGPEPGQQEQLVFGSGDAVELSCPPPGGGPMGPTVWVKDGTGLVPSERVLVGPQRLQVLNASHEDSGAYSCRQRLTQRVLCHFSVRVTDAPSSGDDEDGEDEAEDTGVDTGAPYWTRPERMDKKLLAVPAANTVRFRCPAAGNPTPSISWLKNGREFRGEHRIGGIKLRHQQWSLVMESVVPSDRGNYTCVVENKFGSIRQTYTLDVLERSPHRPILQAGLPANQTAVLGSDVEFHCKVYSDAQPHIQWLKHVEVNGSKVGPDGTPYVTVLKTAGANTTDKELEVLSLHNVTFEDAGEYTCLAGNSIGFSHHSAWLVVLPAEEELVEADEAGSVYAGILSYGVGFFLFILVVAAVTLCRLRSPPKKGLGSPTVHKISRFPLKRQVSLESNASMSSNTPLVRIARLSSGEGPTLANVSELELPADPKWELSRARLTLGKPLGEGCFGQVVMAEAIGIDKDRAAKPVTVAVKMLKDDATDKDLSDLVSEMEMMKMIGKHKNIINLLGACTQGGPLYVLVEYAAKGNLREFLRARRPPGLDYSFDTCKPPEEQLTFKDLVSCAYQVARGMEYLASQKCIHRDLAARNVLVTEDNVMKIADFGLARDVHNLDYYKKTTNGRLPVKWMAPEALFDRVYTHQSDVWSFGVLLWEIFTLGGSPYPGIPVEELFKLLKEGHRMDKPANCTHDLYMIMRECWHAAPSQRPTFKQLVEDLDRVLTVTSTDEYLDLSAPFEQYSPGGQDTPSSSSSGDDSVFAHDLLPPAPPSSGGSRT
# Phosphatidylinositol 4,5-bisphosphate 3-kinase catalytic subunit gamma isoform (Homo sapiens), sequence (P48736 whole entry, looked up, canonical isoform): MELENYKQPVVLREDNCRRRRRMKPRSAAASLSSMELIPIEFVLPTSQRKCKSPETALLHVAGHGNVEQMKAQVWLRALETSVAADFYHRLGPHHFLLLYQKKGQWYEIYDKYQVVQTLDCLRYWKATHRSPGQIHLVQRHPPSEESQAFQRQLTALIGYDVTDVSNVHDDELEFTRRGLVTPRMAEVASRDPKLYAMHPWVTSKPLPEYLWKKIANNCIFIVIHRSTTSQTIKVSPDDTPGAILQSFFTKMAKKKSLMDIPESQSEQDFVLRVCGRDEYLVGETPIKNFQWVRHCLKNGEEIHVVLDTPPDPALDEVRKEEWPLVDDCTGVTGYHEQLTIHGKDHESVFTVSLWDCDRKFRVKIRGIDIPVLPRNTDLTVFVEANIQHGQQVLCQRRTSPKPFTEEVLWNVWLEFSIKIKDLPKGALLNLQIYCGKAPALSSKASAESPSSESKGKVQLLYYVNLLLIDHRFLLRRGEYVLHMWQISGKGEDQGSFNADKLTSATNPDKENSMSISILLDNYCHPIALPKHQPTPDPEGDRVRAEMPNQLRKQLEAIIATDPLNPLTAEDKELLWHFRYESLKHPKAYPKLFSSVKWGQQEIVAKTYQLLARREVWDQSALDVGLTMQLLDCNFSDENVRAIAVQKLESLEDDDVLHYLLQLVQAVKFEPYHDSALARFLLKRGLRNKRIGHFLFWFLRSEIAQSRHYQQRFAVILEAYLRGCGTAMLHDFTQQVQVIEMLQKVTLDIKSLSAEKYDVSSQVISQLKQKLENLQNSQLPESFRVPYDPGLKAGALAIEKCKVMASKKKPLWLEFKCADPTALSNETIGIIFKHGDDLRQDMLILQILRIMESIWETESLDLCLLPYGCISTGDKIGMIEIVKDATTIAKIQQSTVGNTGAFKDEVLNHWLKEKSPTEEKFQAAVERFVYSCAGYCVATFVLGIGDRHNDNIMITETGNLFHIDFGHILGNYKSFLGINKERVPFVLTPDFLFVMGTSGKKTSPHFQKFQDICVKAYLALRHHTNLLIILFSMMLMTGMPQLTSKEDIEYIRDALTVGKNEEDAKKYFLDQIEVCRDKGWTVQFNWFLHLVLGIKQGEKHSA
# RAF proto-oncogene serine/threonine-protein kinase (Homo sapiens), sequence (P04049 whole entry): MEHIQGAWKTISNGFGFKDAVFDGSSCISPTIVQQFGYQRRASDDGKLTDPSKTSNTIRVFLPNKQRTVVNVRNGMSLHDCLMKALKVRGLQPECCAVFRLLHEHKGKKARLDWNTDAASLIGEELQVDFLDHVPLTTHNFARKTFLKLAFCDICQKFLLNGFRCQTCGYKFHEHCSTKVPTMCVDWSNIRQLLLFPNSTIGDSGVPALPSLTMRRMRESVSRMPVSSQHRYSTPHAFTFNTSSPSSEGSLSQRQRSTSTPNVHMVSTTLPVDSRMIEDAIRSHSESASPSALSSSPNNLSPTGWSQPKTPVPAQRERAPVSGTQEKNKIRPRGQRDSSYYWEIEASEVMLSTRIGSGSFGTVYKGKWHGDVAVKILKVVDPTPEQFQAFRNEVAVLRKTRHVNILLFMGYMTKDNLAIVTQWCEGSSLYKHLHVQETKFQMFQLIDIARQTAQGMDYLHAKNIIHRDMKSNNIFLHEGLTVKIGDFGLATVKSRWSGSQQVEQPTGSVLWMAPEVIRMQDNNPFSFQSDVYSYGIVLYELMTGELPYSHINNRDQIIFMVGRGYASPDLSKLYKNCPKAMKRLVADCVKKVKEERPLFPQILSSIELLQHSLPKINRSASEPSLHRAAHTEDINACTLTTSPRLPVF
# Aurora kinase B (Homo sapiens), sequence (Q96GD4 whole entry): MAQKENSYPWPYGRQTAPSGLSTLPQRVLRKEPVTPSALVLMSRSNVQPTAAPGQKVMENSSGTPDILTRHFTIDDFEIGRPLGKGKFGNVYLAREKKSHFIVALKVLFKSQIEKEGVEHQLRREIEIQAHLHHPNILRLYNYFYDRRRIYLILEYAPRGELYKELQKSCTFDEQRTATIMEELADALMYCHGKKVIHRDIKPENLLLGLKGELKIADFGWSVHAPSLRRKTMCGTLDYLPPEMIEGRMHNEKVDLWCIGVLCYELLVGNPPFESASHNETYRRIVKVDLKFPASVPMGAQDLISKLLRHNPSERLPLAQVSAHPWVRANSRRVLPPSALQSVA
smiles,measurement,setting,value
CO[C@@H]1[C@H](N(C)C(=O)CCC(=O)NCCC(=O)NCCC(=O)NCCC(N)=O)C[C@H]2O[C@]1(C)n1c3ccccc3c3c4c(c5c6ccccc6n2c5c31)C(=O)NC4,Activity,[1],100%
same,Activity,[2],100%
same,Activity,[3],0.55%
same,Activity,[4],54%
same,Activity,[5],94%
same,Selectivity ratio,[6],6
CO[C@@H]1[C@H](N(C)C(=O)CCC(=O)NCCC(=O)NCCC(=O)NCCC(=O)NCCC(=O)NCCC(=O)NCCC(=O)NCCC(=O)N[C@H]2CSSC[C@@H](C(=O)NCC(N)=O)NC(=O)CNC(=O)[C@H](Cc3ccccc3)NC(=O)[C@H](C(C)C)NC(=O)[C@H](CCCNC(=N)N)NC(=O)[C@H](Cc3ccccc3)NC(=O)[C@H](C(C)C)NC2=O)C[C@H]2O[C@]1(C)n1c3ccccc3c3c4c(c5c6ccccc6n2c5c31)C(=O)NC4 ({Staurosporine-Suc-βAla-βAla-βAla-βAla-βAla-βAla-βAla}-CVFRVFGCG-NH2; disulfide 1-8),Activity,[7],85%
same,Activity,[8],100%
same,Activity,[9],100%
same,Activity,[10],74%
CO[C@@H]1[C@H](N(C)C(=O)CCC(=O)NCCC(=O)NCCC(=O)NCCC(=O)NCCC(=O)NCCC(=O)NCCC(=O)NCCC(=O)N[C@H]2CNC(=O)C[C@@H](C(N)=O)NC(=O)CNC(=O)[C@H](Cc3ccccc3)NC(=O)[C@H](C(C)C)NC(=O)[C@H](CCCNC(=N)N)NC(=O)[C@H](Cc3ccccc3)NC(=O)[C@H](C(C)C)NC2=O)C[C@H]2O[C@]1(C)n1c3ccccc3c3c4c(c5c6ccccc6n2c5c31)C(=O)NC4 ({Staurosporine-Suc-βAla-βAla-βAla-βAla-βAla-βAla-βAla}-[Dap]VFRVFGD-NH2; lactam 1-8),Activity,[11],33%
same,Activity,[12],100%
same,Activity,[13],87%

# Source: ChEMBL document CHEMBL1152541, “Staurosporine tethered peptide ligands that target cAMP-dependent protein kinase (PKA): optimization and selectivity profiling” (Bioorg Med Chem, 2009)
